{"source": "ChEMBL document CHEMBL4765233", "about": "“From Lead to Drug Candidate: Optimization of 3-(Phenylethynyl)-1H-pyrazolo[3,4-d]pyrimidin-4-amine Derivatives as Agents for the Treatment of Triple Negative Breast Cancer” (J Med Chem, 2016)", "key": {"[1]": {"target": "Fibroblast growth factor receptor 2 (Homo sapiens, UniProt P21802, N549H)", "sequence (P21802 22-821 N549H limits assumed)": "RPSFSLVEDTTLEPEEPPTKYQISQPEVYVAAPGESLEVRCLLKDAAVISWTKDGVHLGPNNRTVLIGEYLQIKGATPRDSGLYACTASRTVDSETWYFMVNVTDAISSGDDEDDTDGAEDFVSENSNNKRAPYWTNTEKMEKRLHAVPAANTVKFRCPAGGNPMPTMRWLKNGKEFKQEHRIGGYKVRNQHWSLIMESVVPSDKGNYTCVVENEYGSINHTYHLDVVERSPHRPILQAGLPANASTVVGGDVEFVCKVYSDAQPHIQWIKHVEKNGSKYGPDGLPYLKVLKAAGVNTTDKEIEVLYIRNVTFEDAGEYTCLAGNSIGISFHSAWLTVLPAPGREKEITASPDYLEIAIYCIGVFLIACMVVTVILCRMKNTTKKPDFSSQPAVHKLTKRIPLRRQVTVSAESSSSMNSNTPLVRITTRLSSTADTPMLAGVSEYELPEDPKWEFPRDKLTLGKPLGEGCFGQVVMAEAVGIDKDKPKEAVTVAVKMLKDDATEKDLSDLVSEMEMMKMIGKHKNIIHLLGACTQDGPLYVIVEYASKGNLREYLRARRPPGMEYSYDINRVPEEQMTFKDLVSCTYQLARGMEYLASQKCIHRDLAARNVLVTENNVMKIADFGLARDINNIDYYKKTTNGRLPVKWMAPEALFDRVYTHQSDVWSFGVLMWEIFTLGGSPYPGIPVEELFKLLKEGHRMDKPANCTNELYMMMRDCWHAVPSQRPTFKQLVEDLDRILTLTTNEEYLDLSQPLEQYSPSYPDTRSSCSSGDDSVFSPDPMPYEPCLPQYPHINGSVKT", "assay": "Inhibition of human recombinant FGFR2 N549H mutant (456 to 770 residues) using GGEEEEYFELVKKKK as substrate incubated for 40 mins in presence of [gamma33P-ATP] by radiometric scintillation counting analysis"}, "MDA-MB-231 [2]": {"test_system": "MDA-MB-231", "assay": "Antitumor activity against human MDA-MB-231 cells xenografted in SCID mouse assessed as tumor growth inhibition administered orally once daily for 21 days and measured every 3 days", "format": "functional", "details": "dose 10-40 mg/kg/day, time 21.0 day", "in_short": "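SCID mice (5−6 weeks) injected subcutaneously with 100 μL of cells at 5 × 10^7/mL. At 150−200 mm3 mice randomized, 6 per group. Oral compounds given in water with 25% PEG400 plus 5% DMSO; paclitaxel given 10 mg/kg/week iv. Tumor volume a×b²/2 and body weight measured every 3 days. Inhibition rate (c−d)/c×100% against vehicle control.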"}, "MDA-MB-231 [3]": {"test_system": "MDA-MB-231", "assay": "Induction of apoptosis in human MDA-MB-231 cells assessed as late apoptotic cells at 0.01 uM incubated for 24 hrs by annexin V-FITC and propidium iodide staining based flow cytometry analysis (reference value: 0.85 %)", "format": "functional"}, "Mus musculus": {"test_system": "Mus musculus", "assay": "In vivo inhibition of MEK in SCID mouse xenografted with human MDA-MB-231 cells assessed as reduction in phosphorylation of MEK in tumor tissue at 40 mg/kg, po QD for 21 days by immunohistochemical analysis", "format": "functional, organism-based", "details": "dose 40.0 mg/kg/day, time 21.0 day", "in_short": "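Tumors taken from xenografted SCID mice dosed orally at 40 mg/kg/q.d. or given control; mice euthanized at set times. Tumors formalin-fixed and paraffin-embedded, stained by immunohistochemistry for phospho-proteins, and imaged by light microscopy.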"}, "BT-474": {"test_system": "BT-474", "assay": "Antiproliferative activity against human BT-474 cells assessed as reduction in cell viability incubated for 72 hrs by MTT assay", "format": "functional, cell-based", "details": "BT-474, 72 h", "in_short": "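MTT viability assay. ATCC cell lines were grown in designated medium with 10% FBS at 37 °C, 5% CO2. Cells seeded at 1500−30000 per well and incubated 24 h, then exposed to compound (0−10 μg/mL) for 72 h. MTT added for 2−4 h. Formazan dissolved in DMSO (adherent) or acidified SDS overnight (suspension), absorbance read at 570 nm. Triplicates; IC50 calculated.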"}, "[4]": {"assay": "Toxicity against SCID mouse xenografted with human MDA-MB-231 cells assessed as change in body weight at 10 to 40 mg/kg, po QD for 21 days and measured every 3 days", "format": "organism-based", "details": "in vivo, 504 h, dose 10-40 mg/kg/day, time 21 day", "in_short": "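Exponential-phase cells washed and injected subcutaneously (5 × 10^6 cells in 100 μL) into 5–6-week SCID mice. At 150–200 mm3, mice randomised to groups of 6. Oral dosing daily in water with 25% PEG400 and 5% DMSO; paclitaxel 10 mg/kg weekly by tail vein. Body weight measured every 3 days and side effects checked daily.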"}, "[5]": {"target": "Proto-oncogene tyrosine-protein kinase Src (Homo sapiens) (UniProt P12931)", "sequence (P12931 2-536 limits assumed)": "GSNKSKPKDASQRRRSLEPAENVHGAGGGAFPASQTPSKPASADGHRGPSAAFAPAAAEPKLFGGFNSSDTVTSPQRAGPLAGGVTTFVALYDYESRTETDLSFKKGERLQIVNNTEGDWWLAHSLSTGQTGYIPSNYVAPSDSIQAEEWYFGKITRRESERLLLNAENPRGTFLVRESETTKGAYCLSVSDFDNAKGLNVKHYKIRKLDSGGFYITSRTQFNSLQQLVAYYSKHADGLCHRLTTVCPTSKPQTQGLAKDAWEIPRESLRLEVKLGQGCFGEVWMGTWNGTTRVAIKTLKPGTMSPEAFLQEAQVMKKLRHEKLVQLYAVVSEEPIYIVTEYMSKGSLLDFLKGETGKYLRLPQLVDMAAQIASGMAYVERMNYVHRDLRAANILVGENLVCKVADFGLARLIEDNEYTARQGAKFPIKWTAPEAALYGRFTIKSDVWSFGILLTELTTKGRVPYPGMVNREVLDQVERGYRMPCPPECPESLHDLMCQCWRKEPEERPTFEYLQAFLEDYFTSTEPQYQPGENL", "assay": "Inhibition of Src in human MDA-MB-231 cells assessed as reduction in phosphorylation of Src incubated for 20 hrs by Western blot analysis", "format": "cell-based", "in_short": "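MDA-MB-231 cells treated with a series of concentrations for 20 h at 37 °C. Cells washed with ice-cold saline and lysed in RIPA buffer with protease cocktail. Lysates cleared at 12000 rpm for 10 min at 4 °C and protein quantified by Bradford. Equal protein separated by SDS-PAGE, transferred to PVDF and probed with antibodies.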"}, "[6]": {"target": "Receptor tyrosine-protein kinase erbB-2 (Homo sapiens, UniProt P04626, G778D)", "sequence (P04626 23-1255 G778D limits assumed)": "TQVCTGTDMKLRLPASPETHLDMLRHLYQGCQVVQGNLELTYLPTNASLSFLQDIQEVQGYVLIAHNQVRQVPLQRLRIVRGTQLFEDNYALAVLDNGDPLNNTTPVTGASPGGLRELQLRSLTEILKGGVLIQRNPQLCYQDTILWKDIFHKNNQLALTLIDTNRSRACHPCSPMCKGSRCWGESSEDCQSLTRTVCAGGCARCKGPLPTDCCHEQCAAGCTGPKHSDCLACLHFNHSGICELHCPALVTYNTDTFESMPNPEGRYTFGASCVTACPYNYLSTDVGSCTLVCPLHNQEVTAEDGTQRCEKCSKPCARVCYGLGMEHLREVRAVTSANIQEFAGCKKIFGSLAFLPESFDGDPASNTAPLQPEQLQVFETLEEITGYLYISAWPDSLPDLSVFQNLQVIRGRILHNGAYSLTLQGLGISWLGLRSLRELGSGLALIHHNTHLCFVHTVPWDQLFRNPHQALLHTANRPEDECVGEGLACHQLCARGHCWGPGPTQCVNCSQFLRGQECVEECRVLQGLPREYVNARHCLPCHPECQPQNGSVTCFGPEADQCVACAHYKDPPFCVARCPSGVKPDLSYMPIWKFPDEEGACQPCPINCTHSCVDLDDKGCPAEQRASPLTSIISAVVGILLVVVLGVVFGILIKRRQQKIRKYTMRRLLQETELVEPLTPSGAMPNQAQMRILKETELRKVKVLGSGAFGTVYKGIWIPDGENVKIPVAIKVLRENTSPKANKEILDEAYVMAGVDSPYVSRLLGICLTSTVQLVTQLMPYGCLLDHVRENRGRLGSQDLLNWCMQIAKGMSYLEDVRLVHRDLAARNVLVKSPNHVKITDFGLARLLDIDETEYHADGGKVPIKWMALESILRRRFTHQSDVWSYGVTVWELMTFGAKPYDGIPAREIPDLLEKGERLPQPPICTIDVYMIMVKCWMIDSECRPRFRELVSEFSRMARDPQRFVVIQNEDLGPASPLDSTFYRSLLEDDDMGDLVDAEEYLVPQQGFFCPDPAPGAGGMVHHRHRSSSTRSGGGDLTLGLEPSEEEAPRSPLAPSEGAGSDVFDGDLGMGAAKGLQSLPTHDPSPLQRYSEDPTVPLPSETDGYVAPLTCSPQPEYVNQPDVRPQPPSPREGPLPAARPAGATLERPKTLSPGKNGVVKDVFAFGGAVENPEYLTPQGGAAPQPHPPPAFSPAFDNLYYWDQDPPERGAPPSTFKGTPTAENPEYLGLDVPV", "assay": "Inhibition of human recombinant ERBB2 G778D mutant (676 to end residues) using poly(Glu,Tyr)4:1 as substrate incubated for 40 mins in presence of [gamma33P-ATP] by radiometric scintillation counting analysis"}}, "note": "The source made the active and inactive calls. The calls are words filed in the database; no cut-off is given here."}
{"smiles": "Cc1ccc(NC(=O)c2ccc(C)c(C(F)(F)F)c2)cc1C#Cc1nn([C@H]2CC[C@H](O)CC2)c2ncnc(N)c12", "values": [{"measurement": "IC50", "setting": "[1]", "value": 40, "unit": "nM"}, {"measurement": "Activity", "setting": "MDA-MB-231 [2]", "value": "Dose-dependent effect"}, {"measurement": "Activity", "setting": "MDA-MB-231 [3]", "value": 3.23, "unit": "%"}, {"measurement": "inhibition", "setting": "Mus musculus", "value": "Active"}, {"measurement": "IC50", "setting": "BT-474", "value": "> 10000", "unit": "nM"}, {"measurement": "Activity", "setting": "[4]", "value": "Non-Toxic"}, {"measurement": "inhibition", "setting": "[5]", "value": "Dose-dependent effect"}, {"measurement": "IC50", "setting": "[6]", "value": 165, "unit": "nM"}]}
